IC50 data for six molecules are collected here from ChEMBL document CHEMBL1149586 (Bioorg Med Chem, 2007).

Experiment [1] concerns the target Matrix metalloproteinase-14 (Homo sapiens, UniProt P50281). Nature of the experiment: Inhibition of MMP14.
Experiment [2] concerns the target 72 kDa type IV collagenase (Homo sapiens, UniProt P08253). Nature of the experiment: Inhibition of MMP2. A digest of the protocol: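 Incubated with compound at 1 to 5000 nM. Started with a fluorogenic quenched peptide substrate (1–10 nM). Initial hydrolysis rate, with (Vi) and without (Vo) compound, was followed by fluorescence.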
In a further experiment the target is Stromelysin-1 (Homo sapiens, UniProt P08254). Nature of the experiment: Inhibition of MMP3.
Chain of Stromelysin-1 (P08254 whole entry): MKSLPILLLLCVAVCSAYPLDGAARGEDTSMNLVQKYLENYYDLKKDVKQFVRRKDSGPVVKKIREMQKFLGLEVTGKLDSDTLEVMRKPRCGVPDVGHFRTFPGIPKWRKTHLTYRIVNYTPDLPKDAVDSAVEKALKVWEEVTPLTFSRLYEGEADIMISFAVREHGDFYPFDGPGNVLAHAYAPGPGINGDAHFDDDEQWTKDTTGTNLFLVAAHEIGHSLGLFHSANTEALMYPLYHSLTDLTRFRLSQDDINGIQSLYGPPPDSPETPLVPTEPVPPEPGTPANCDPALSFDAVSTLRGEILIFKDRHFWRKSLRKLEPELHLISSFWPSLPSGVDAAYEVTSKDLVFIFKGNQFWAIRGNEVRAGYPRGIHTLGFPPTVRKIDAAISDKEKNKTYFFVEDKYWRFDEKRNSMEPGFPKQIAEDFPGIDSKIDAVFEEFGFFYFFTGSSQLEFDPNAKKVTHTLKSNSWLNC
A further experiment has as its target T1, Interstitial collagenase (Homo sapiens, UniProt P03956).
T1 sequence (P03956 whole entry): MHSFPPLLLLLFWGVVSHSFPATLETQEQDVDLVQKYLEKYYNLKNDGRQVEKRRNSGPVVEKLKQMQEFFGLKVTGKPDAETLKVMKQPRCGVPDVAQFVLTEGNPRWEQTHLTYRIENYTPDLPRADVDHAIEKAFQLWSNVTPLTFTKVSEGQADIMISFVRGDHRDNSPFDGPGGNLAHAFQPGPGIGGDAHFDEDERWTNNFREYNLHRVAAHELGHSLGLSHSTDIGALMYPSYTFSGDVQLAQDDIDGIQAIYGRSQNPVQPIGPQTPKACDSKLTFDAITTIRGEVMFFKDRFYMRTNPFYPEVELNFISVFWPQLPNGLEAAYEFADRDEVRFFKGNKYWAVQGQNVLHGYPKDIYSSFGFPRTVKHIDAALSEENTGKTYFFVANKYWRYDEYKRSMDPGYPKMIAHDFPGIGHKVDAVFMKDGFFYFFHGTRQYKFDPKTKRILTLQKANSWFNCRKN
Nature of the experiment: Inhibition of MMP1.

In experiment [3] the target is Matrix metalloproteinase-9 (Homo sapiens, UniProt P14780). Nature of the experiment: Inhibition of MMP9.
Chain of Matrix metalloproteinase-9 (P14780 whole entry): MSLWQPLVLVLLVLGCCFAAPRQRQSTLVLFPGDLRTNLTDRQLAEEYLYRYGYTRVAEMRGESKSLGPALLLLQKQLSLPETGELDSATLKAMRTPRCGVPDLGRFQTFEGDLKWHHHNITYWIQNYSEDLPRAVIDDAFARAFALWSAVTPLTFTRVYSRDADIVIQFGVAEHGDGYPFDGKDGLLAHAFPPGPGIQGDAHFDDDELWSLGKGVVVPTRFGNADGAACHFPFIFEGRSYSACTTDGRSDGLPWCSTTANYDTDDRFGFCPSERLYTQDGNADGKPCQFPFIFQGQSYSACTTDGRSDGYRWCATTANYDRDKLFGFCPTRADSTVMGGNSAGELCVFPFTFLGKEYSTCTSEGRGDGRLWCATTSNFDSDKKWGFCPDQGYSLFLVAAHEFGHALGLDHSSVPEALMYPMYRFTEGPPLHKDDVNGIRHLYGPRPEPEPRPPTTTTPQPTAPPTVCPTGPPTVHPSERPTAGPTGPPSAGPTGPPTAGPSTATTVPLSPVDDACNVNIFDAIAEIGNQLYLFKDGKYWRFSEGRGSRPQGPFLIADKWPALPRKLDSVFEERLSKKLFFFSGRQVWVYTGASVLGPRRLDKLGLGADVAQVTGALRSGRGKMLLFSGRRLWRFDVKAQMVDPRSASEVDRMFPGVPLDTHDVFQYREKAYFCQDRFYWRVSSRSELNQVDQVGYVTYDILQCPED
Another experiment has as its target Collagenase 3 (Homo sapiens, UniProt P45452). Nature of the experiment: Inhibition of MMP13. Summed up: (§1)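 Human recombinant pro-enzymes, freshly activated with p-aminophenylmercuric acetate at 37 °C for 2 h. Used at 0.6 nM for MMP-13 and 3.8 nM for MMP-8. Incubated with compound from 1 to 5000 nM. Assay began with addition of a fluorogenic substrate (1–10 nM). Initial rates of peptide cleavage were measured fluorimetrically, with (Vi) and without (Vo) compound.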

For the next experiment, the target named is Neutrophil collagenase (Homo sapiens, UniProt P22894). Nature of the experiment: Inhibition of MMP8. Summed up:
as §1

Chain of 72 kDa type IV collagenase (P08253 whole entry): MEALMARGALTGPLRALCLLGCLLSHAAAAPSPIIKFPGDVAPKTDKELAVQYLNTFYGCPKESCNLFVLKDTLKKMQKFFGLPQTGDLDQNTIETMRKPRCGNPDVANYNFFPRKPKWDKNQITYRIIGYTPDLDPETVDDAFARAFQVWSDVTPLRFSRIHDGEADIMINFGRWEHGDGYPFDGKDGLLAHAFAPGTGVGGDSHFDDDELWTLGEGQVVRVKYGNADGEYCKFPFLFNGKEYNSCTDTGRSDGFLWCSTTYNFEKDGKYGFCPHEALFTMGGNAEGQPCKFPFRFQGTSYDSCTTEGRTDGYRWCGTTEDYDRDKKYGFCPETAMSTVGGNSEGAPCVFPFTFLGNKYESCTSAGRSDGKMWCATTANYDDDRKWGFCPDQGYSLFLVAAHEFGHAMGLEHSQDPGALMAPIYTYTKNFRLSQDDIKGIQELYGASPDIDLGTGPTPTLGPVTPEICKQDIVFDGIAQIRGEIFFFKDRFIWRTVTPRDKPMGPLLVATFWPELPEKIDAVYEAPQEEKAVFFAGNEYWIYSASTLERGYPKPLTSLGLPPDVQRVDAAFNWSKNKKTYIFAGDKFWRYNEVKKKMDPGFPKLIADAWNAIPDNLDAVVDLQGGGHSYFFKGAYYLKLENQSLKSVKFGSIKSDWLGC
Chain of Neutrophil collagenase (P22894 whole entry): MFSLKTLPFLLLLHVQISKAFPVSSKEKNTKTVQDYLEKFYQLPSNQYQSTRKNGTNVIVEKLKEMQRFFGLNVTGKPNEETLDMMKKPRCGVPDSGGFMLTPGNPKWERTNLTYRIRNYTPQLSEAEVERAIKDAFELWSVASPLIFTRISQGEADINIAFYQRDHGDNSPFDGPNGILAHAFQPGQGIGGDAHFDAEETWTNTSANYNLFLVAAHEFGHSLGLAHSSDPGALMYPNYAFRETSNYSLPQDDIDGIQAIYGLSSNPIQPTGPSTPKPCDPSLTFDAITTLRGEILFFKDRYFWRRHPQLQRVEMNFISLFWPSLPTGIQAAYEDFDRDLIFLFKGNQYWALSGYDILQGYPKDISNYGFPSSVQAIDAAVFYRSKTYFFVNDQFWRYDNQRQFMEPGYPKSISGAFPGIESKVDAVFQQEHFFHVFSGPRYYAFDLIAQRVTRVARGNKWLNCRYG

For `CNC(=O)[C@H](Cc1c[nH]c2ccccc12)NC(=O)/C(=C/C=C/c1ccccc1)CC(=O)NO`, the IC50 in experiment [1] came to 2490 nM; in experiment [2], 120 nM; against Stromelysin-1, 21000 nM; on Interstitial collagenase, 1240 nM; in experiment [3], 38 nM.
Turning to `CCCCCC/C=C(\CC(=O)NO)C(=O)N[C@@H](Cc1c[nH]c2ccccc12)C(=O)NC`, the IC50 in experiment [1] was 2660 nM; in experiment [2], 123 nM; against Stromelysin-1 it was over 10000 nM; at Interstitial collagenase it was 32000 nM; in experiment [3], over 10000 nM; at Collagenase 3, 122 nM. The IC50 against Neutrophil collagenase was 101 nM.
Regarding `CNC(=O)[C@H](Cc1c[nH]c2ccccc12)NC(=O)/C(=C/C(C)C)CC(=O)NO`, the IC50 in experiment [1] is 10 nM; in experiment [2], 9.2 nM; against Interstitial collagenase it was 18 nM; in experiment [3], 17 nM.
As to `CNC(=O)[C@H](Cc1c[nH]c2ccccc12)NC(=O)[C@@H](CC(=O)NO)CC(C)C` [ILOMASTAT], inhibition in experiment [1] was half-maximal at 13.4 nM (IC50).
For `CNC(=O)[C@H](Cc1c[nH]c2ccccc12)NC(=O)/C(=C/CCc1ccccc1)CC(=O)NO`, the IC50 is 53100 nM in experiment [1]; 280 nM in experiment [2]; 1920 nM on Stromelysin-1; 9130 nM against Interstitial collagenase; 45 nM in experiment [3].
On the same counts, the results for `C/C=C/C=C(\CC(=O)NO)C(=O)N[C@@H](Cc1c[nH]c2ccccc12)C(=O)NC` are 913 nM, 78500 nM, 8610 nM, 984 nM and 974 nM.

By IC50 is commonly meant the concentration that inhibits the measured activity by half.
